In ChEMBL document CHEMBL3860087, “New Broad-Spectrum Antibacterial Amphiphilic Aminoglycosides Active against Resistant Bacteria: From Neamine Derivatives to Smaller Neosamine Analogues” (J Med Chem, 2016):
≈ marks a conversion by molar mass, not a printed value.

What was measured:
[1] = (§1) Cytotoxicity against mouse J774 cells assessed as cell viability at 10 uM after 24 hrs by MTT assay relative to control; assay type: toxicity, cell-based; details: J774 cells, read-out: Activity
How it was run: (§2)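 Murine J774 macrophages exposed 24 h to 10 or 30 μM compound, then 1 h with 0.2 mg/mL MTT; reaction stopped with DMSO, OD read at 570 nm as metabolic-activity viability. Number of independent experiments given per value.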

[2] = system: Staphylococcus aureus; test: Antibacterial activity against NorA expressing Staphylococcus aureus 1 by microdilution method
[3] = system: Acinetobacter lwoffii; test: Antibacterial activity against Acinetobacter lwoffii ATCC 17925 by microdilution method; assay type: functional
How it was run: (§3)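 Strains grown overnight at 37 °C on trypticase soy agar; MIC by broth microdilution from fresh culture in cation-adjusted Mueller–Hinton broth, starting inoculum 10^6 cells, following CLSI recommendations.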

[4] = system: Pseudomonas aeruginosa; test: Antibacterial activity against AAC6'-2A expressing Pseudomonas aeruginosa F03 by microdilution method; assay type: functional; how it was run: as §3
[5] = system: Klebsiella pneumoniae; test: Antibacterial activity against Klebsiella pneumoniae ATCC 700603 by microdilution method; assay type: functional; how it was run: as §3
[6] = system: Staphylococcus aureus; test: Antibacterial activity against Staphylococcus aureus ATCC 25923 by microdilution method; assay type: functional
How it was run: (§4)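 Broth microdilution per CLSI in cation-adjusted Mueller–Hinton broth. Strains were grown overnight at 37 °C on trypticase soy agar, and a fresh culture was used. Starting inoculum was 10^6 cells.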

[7] = system: Escherichia coli; test: Antibacterial activity against AAC6'-IB expressing Escherichia coli PAZ505H8101 by microdilution method; assay type: functional; how it was run: as §3
[8] = system: Pseudomonas aeruginosa; test: Ratio of MIC for Pseudomonas aeruginosa ATCC 27853 after 9 serial passages to MIC for Pseudomonas aeruginosa ATCC 27853 prior to serial passages; assay type: functional
[9] = system: Acinetobacter lwoffii; test: Antibacterial activity against APH3'-VIA expressing Acinetobacter lwoffii AI.88-483 by microdilution method; assay type: functional; how it was run: as §3
[10] = (§5) Cytotoxicity against mouse J774 cells assessed as cell viability at 30 uM after 24 hrs by MTT assay relative to control; assay type: toxicity, cell-based; details: J774 cells, read-out: Activity; how it was run: as §2
[11] = system: Pseudomonas aeruginosa; test: Antibacterial activity against Pseudomonas aeruginosa ATCC 27853 by microdilution method; assay type: functional; how it was run: as §3
[12] = system: Escherichia coli; test: Antibacterial activity against ANT2''-IA expressing Escherichia coli L8058.1 by microdilution method; assay type: functional; how it was run: as §3
[13] = system: Escherichia coli; test: microbe, parasite or virus in culture; details: ATCC 25922
[14] = system: Pseudomonas aeruginosa; test: Antibacterial activity against triABC deficient Pseudomonas aeruginosa PA406 by microdilution method; assay type: functional; how it was run: as §3
[15] = system: Staphylococcus aureus; test: Antibacterial activity against healthcare-acquired methicillin-resistant Staphylococcus aureus ATCC 33592 by microdilution method; assay type: functional; how it was run: as §4
[16] = system: Pseudomonas aeruginosa; test: Antibacterial activity against MexXY expressing Pseudomonas aeruginosa PA22 by microdilution method; assay type: functional; how it was run: as §3
[17] = system: Pseudomonas aeruginosa; test: Induction of inner membrane permeabilization of Pseudomonas aeruginosa ATCC 27853 at 150 uM after 15 mins by propidium iodide staining-based fluorescence assay relative to control; assay type: functional
[18] = system: Pseudomonas aeruginosa; test: Induction of inner membrane permeabilization of Pseudomonas aeruginosa ATCC 27853 at 5 uM after 15 mins by propidium iodide staining-based fluorescence assay relative to control; assay type: functional
How it was run: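 P. aeruginosa ATCC 27853 from TSA colony, overnight in MHB-CA at 37 °C with shaking, diluted 100-fold and grown 4 h to mid-log (OD620 ~0.4–0.5). Suspension (OD600 0.05) with PI (3 mM stock diluted 10^3-fold) plus compound in HEPES (1–10 μM final). Fluorescence ex 540/em 610 nm at 25 °C after 15 min; normalized to CTAB 150 μM (100%) and imipenem (0%).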

[19] = system: Pseudomonas aeruginosa; test: Ratio of MIC for Pseudomonas aeruginosa ATCC 27853 after 4 serial passages to MIC for Pseudomonas aeruginosa ATCC 27853 prior to serial passages; assay type: functional
[20] = system: Pseudomonas aeruginosa; test: Induction of inner membrane permeabilization of Pseudomonas aeruginosa ATCC 27853 after 15 mins by propidium iodide staining-based fluorescence assay; assay type: functional
How it was run: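 Mid-log P. aeruginosa (OD620 ~0.4–0.5, grown in CA-MHB at 37 °C, 130 rpm) was adjusted to OD600 0.05. A 3 mM propidium iodide stock was diluted 10^3-fold in the suspension. Compounds in HEPES were added at final 1–10 μM. Fluorescence (ex 540/em 610 nm) was read at 25 °C after 15 min stabilization. Values were normalized to 150 μM CTAB (100%) and imipenem (0%).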

[21] = species: Mus musculus; test: as §1; assay type: toxicity, cell-based; details: j774, 24 h, 10 µM; how it was run: as §2
[22] = species: Mus musculus; test: as §5; assay type: toxicity, cell-based; details: j774, 24 h, 30 µM; how it was run: as §2

Row | Molecule | viability at 24 h, 10 µM [1] [%] | MIC [2] [µg/mL] | MIC [3] [µg/mL] | MIC [4] [µg/mL] | MIC [5] [µg/mL] | MIC [6] [µg/mL] | MIC [7] [µg/mL] | MIC [9] [µg/mL] | viability at 24 h, 30 µM [10] [%] | MIC [11] [µg/mL] | MIC [12] [µg/mL] | MIC [13] [µg/mL] | MIC [14] [µg/mL] | MIC [15] [µg/mL] | MIC [16] [µg/mL] | further results
1 | NC[C@H]1O[C@H](O[C@H]2[C@H](O)[C@@H](O)[C@H](N)C[C@@H]2N)[C@H](N)[C@@H](OCCCc2ccc3ccccc3c2)[C@@H]1OCCCc1ccc2ccccc2c1 | 87.7 | 0.5 to 1 (≈ 0.759 to 1.52 µM) | 2 to 4 (≈ 3.04 to 6.07 µM) | 8 (≈ 12.1 µM) | 64 (≈ 97.1 µM) | 2 to 4 (≈ 3.04 to 6.07 µM) | 2 (≈ 3.04 µM) | 32 to 64 (≈ 48.6 to 97.1 µM) | 66.9 | 4 (≈ 6.07 µM) | 4 to 8 (≈ 6.07 to 12.1 µM) | 16 to 32 (≈ 24.3 to 48.6 µM) | 4 (≈ 6.07 µM) | 1 to 2 (≈ 1.52 to 3.04 µM) | 16 (≈ 24.3 µM) | Ratio [8]: 15
2 | Hexadecyltrimethylammonium bromide | – | – | – | – | – | – | – | – | – | – | – | – | – | – | – | Activity [17]: 100%
3 | CCCCCCCCCO[C@@H]1[C@@H](N)[C@@H](OCC(O)CNCCCN)O[C@H](CN)[C@H]1OCCCCCCCCC (mixture of isomers) | 101 | 2 | 2 | 8 | 32 | 2 | 4 | 8 | 71.6 | 8 | 8 | 8 | 4 | 2 | 8 | Activity [18]: 25%
4 | CCCCCCCCCO[C@@H]1[C@@H](N)[C@@H](O[C@H]2[C@H](O)[C@@H](O)[C@H](N)C[C@@H]2N)O[C@H](CN)[C@H]1OCCCCCCCCC | 82.7 | 2 (≈ 3.48 µM) | 2 to 4 (≈ 3.48 to 6.96 µM) | 8 to 16 (≈ 13.9 to 27.8 µM) | 16 to 32 (≈ 27.8 to 55.7 µM) | 4 (≈ 6.96 µM) | 2 to 4 (≈ 3.48 to 6.96 µM) | 32 (≈ 55.7 µM) | 48.6 | 8 to 16 (≈ 13.9 to 27.8 µM) | 4 to 8 (≈ 6.96 to 13.9 µM) | 4 to 8 (≈ 6.96 to 13.9 µM) | 8 to 16 (≈ 13.9 to 27.8 µM) | 4 (≈ 6.96 µM) | 8 to 16 (≈ 13.9 to 27.8 µM) | Activity [18]: 25%
5 | O=C(O)c1cn(C2CC2)c2cc(N3CCNCC3)c(F)cc2c1=O [CIPROFLOXACIN] | – | – | – | – | – | – | – | – | – | – | – | – | – | – | – | Ratio [19]: 15
6 | C[C@@H](O)[C@H]1C(=O)N2C(C(=O)O)=C(SCCNC=N)C[C@H]12 [IMIPENEM ANHYDROUS] | – | – | – | – | – | – | – | – | – | – | – | – | – | – | – | Activity [20]: 0%
7 | CCCCCCCCCO[C@@H]1[C@@H](N)[C@@H](OC[C@H](O)CN)O[C@H](CN)[C@H]1OCCCCCCCCC | 88 | 2 (≈ 3.97 µM) | 2 (≈ 3.97 µM) | 8 (≈ 15.9 µM) | 8 to 16 (≈ 15.9 to 31.8 µM) | 2 (≈ 3.97 µM) | 4 (≈ 7.94 µM) | 8 (≈ 15.9 µM) | 14.4 | 8 (≈ 15.9 µM) | 4 (≈ 7.94 µM) | 4 (≈ 7.94 µM) | 8 (≈ 15.9 µM) | 2 (≈ 3.97 µM) | 8 (≈ 15.9 µM) | –
8 | GENTAMICIN | – | – | – | – | – | – | – | – | – | – | – | – | – | – | – | Activity [21]: 88.2%; Activity [22]: 74.2%
